# Assay outcomes deposited in PubChem BioAssay by several laboratories.
# Compounds with a hit are over-represented: about 4.3% of the library has one in this group of screens.
# STAT1 act = STAT1 signaling activators, primary screen, cell-based, HTS, luciferase reporter | activation (% of control), % at 5.5 µM | 2.6% of 200,000 active | NIH 3T3 STAT1-luciferase reporter, IFN-gamma, luminescence; 100% = IFN-gamma alone, no compound;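 active = activation above the screen-wide mean activation plus 3 SD, cut at about 130% in these data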;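 note: raw ratio to IFN-gamma control signal so 100% means no change and 0% no light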
# NF-kB neuron act = activators of NF-kB expression in neurons, primary screen, cell-based, HTS. human neuronal cells, NF-kB reporter expression; stronger effect = higher value. fold change at 12.5 µM. 1.6% of 190,000 active; in the data active = fold change above about 3.3
# FLuc act counter = FLuc activators, initial screening, artefact control for FLuc-dependent activation tests, biochemical, ATPlite luminescence; Luciferin 4-monooxygenase (Photinus pyralis), P08659; ATPlite luciferase biochemical, 10 min; 0 = ATP-free wells, 1 = DMSO control; activation factor at 10 µM; 200,000 tested, under 10 active;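 active = luciferase activation factor, scaled between plate controls, of at least 2 with compound at 10 µM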
# Target sequence (P08659 whole entry, looked up): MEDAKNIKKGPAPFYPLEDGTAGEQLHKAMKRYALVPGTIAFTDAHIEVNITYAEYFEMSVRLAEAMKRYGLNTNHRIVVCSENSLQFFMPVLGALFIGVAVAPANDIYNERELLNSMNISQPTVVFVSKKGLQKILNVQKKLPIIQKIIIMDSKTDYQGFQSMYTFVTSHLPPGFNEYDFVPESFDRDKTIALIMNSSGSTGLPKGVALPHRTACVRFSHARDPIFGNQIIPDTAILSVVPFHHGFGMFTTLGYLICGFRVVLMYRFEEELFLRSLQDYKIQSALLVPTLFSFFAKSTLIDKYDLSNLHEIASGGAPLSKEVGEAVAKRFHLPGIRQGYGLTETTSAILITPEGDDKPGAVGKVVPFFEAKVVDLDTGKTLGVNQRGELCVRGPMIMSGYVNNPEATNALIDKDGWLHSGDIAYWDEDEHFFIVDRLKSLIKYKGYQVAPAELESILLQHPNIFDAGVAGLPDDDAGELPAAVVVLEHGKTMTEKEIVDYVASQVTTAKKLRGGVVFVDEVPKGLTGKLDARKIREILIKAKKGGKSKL
#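 Assay system: Luciferase/luciferin reagent mix; Medium: PBS as buffer for the ATP substrate; Dosing: test compounds dosed from 2 mM stocks in 100% DMSO; Times: 10 min, room temperature; Signal: luminescence from luciferase reaction; Read-out: luciferase activation; Controls: No-ATP low control, compound-free enzyme-plus-ATP high control.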
# FLuc inhib CS = firefly luciferase enzyme inhibitors, primary screen, artefact control for luciferase-based inhibitor screens, biochemical, luminescence, ATPLite; Luciferin 4-monooxygenase (Photinus pyralis), P08659; 10 min; inhibition, % at 10 µM; 1.5% of 200,000 active;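 active = inhibition above about 50% when tested at 10 µM, limit read from the data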
# APP 5'UTR act = activators of APP 5'UTR luciferase reporter, primary screen, SH-SY5Y cells; SH-SY5Y APP 5'UTR luciferase reporter, luminescence; zero percent = DMSO vehicle wells; activation, % at 2 µM; 1% of 190,000 active; AID 1276, 2008;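 active = activation above a set limit, based on mean plus 3 SD of controls, cut at about 140% in these data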
# An asterisk follows results filed as active; / = no result shown.
SMILES,STAT1 act,NF-kB neuron act,FLuc act counter,FLuc inhib CS,APP 5'UTR act
CN1CCN(c2ccc(-c3ccc4ccccc4n3)cc2)CC1,11,0.34,0.1,94*,-51
CCOc1ccc(NC(=S)NC(=O)c2c(Cl)cnn2CC)c([N+](=O)[O-])c1,100,1.1,1.1,-6,-2
COc1ccc(/C=N/Nc2nnc(-c3ncc[nH]3)c3ccccc23)cc1,142*,0.94,0.3,72*,65
CCOC(=O)C1(C)NC(c2ccco2)C2C(=O)N(C)C(=O)C21 (stereo not drawn),101,1.2,1.1,-7,13
Cc1cccc(N2CC(=O)N(c3cccc(C)c3)CC2=O)c1,96,1.5,1,-5,11
CCC(COC)NC(=O)CCc1nnc(Cc2cccc(C(F)(F)F)c2)o1 (stereo not drawn),114,1.9,1,-4,22
COc1cc(NC(=S)N2CCCC(CO)C2)cc(OC)c1 (stereo not drawn),109,1.1,1,2,-17
O=[N+]([O-])c1ccc2nc(-c3ccc(OC(F)F)cc3)cn2c1,120,3.5*,0.8,24,82
Cc1sc(NC(=S)Nc2ccc(F)cc2)c(C(N)=O)c1C,99,1.1,1,-3,9
CN1CCN(CC(=O)N(C)c2nc(-c3ccccc3)cs2)CC1,134*,1.4,0.9,7,106
COc1ccc2cc(/C=N/O)c(Cl)nc2c1,129*,1.8,1,3,25
O=C(NCC1COc2ccccc2O1)c1ccc(Cl)cc1 (stereo not drawn),140*,2.9,1,4,75
O=c1oc2cc(Br)ccc2n1CSC1=NCCS1,98,7.7*,1,4,23
O=C(Oc1ccc(-c2nccc(-c3ccccn3)n2)cc1)c1cccc(C(F)(F)F)c1,79,3.4*,1,-4,33
CCOC(=O)CNC(=O)CSc1nnc(NC(=O)c2ccc(C)cc2)s1,44,2.8,0.1,94*,37
Oc1ccc(NCc2cccc(OCc3ccc(F)cc3)c2)cc1,129*,1.4,1,-4,-3
OC1CN=C2C=CC=CN2C1 (stereo not drawn),98,1,1.1,-8,-4
CC(C)n1c(O)c(N=NC(=O)Cc2csc(N3CCOCC3)n2)c2ccccc21,90,0.4,1.1,-5,22
CCOC(=O)c1sc(-c2ccccc2)nc1C,135*,1.4,0.9,9,41
CC(=O)NC1=C(C#N)C(c2ccccc2)c2c(ccc3ccccc23)O1 (stereo not drawn),103,1.1,1.1,-9,/
C/C(=N\NC(=O)c1ccccc1O)c1ccc(Br)s1,100,2.2,0.2,79*,24
NC1=NC(=O)/C(=C\C=C\c2ccccc2)S1,134*,1.5,1,3,19
C=CCOc1c(CNc2cccc(C(=O)O)c2)cccc1OC,145*,1.9,1,1,56
Cc1ccc(NC(=O)c2csc(-c3ccccc3)c2C)cc1,43,0.78,0.1,85*,216*
O=C(OCc1cc([N+](=O)[O-])cc2c1OCOC2)c1ccc2ccccc2n1,102,1.2,1.1,-6,-6
SMILES,STAT1 act,NF-kB neuron act,FLuc act counter,FLuc inhib CS,APP 5'UTR act
CCOc1ccc2nc(-c3ccccc3)[nH]c2c1,139*,5.4*,0.2,84*,142*
COc1ccc(N2CCN(C(=O)c3ccc4ccccc4n3)CC2)cc1,99,1.1,1,-3,-11
COc1ccc(CNC(=O)CCCn2c(SCC#N)nc3cc4c(cc3c2=O)OCO4)cc1,102,1.1,1.1,-5,7
Cc1cc(-c2ccc(N3CCOCC3)cc2)nc2ccccc12,130*,2.9,0.3,71*,90
COc1ccc(-c2csc(N)n2)cc1F,122,1.8,0.8,18,46
c1ccc2nc(-c3ccncc3)ccc2c1,124,1.6,0.9,6,7
N#Cc1c(/N=C/c2cccs2)sc2c1CCCCC2,120,1.1,0.1,86*,148*
CCn1cnc2cc(NCc3ccc(C)cc3)ccc21,136*,2.4,1,2,87
Cc1cc(C(=O)Nc2ccc3c(c2)OCCO3)co1,120,4.7*,0.2,75*,138*
O=C1c2ccccc2C(=O)N1CCc1csc(-c2cccc(F)c2)n1,104,1.1,1,-4,7
CCCC(=O)c1ccc(N2CCCCC2)c(F)c1,130*,1.8,0.8,22,51
Nc1nc2nccc(-c3cccnc3)n2n1,102,1.3,1.1,-8,5
Cc1nc(N)sc1C(=O)N/N=C/c1c[nH]c2ccccc12,93,0.71,0.9,10,/
O=[N+]([O-])c1cccc(-c2nc(-c3ccncc3)no2)c1,108,2.4,1,2,10
CCn1cnc2cc(NCc3nc4ccccc4n3Cc3ccccc3)ccc21,148*,0.55,0.7,31,168*
COc1cccc(C(=O)Cn2c(NCCO)nc3ccccc32)c1,95,1.8,1,1,-2
COC(=O)c1cc(-c2ccc(OC)cc2)n[nH]1,116,1.1,0.9,14,40
O=C(c1ccccc1)c1ccc(N2CCOCC2)c(F)c1,133*,3,0.9,14,110
C/C(=N\Nc1cccc2cccnc12)c1ccc(N)cc1,111,2.3,0.9,11,198*
O=C(Oc1cccc2cccnc12)c1ccc(Br)o1,98,1.1,1.1,-11,6
CC1CCCC(NC(=O)COC(=O)CN2C(=O)C3CCCCC3C2=O)C1C (stereo not drawn),102,1,1,0,-66
CCCN1C(=O)/C(=C/c2ccccc2OCc2ccc(C(=O)O)cc2)NC1=S,108,/,0.3,72*,-15
Cc1nn(C)cc1C(C(=O)NC1CCCCC1)N(C(=O)Cc1cccs1)c1ccc(Cl)cc1 (stereo not drawn),103,0.45,1,-2,-3
Cc1ccccc1Nc1nc(N)c2ccccc2n1,108,8.9*,0.1,87*,144*
COc1cc(OC)c(C(=O)NCC(c2cccs2)N(C)C)cc1OC (stereo not drawn),102,1.2,1,-4,27
O=C(CSc1nc(C2CC2)nc2ccccc12)N1c2ccccc2Sc2ccccc21,100,0.71,1.1,-7,-3
